# Measured values reported in ChEMBL document CHEMBL2346589, “Fragment-based drug discovery of 2-thiazolidinones as inhibitors of the histone reader BRD4 bromodomain” (J Med Chem, 2013).
# Key:
# [1] = target: T1, Bromodomain-containing protein 4 (Homo sapiens, UniProt O60885); test: Displacement of FITC-labeled (+)-JQ1 from bromodomain BRD4(1) (unknown origin) expressed in Escherichia coli BL21(DE3) at 50 uM after 4 hrs by fluorescence anisotropy assay relative to control
# In short: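 Same BRD4(1) fluorescence anisotropy competition set-up: 45 nM protein, 5 nM FITC-(+)-JQ1 tracer, HEPES pH 7.4/CHAPS buffer, 4 h in the dark at room temperature, ex 485/em 530 nm. Single ligand concentration of 50 μM, reported as percent inhibition.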
# [2] = target: T1, Bromodomain-containing protein 4; test: Displacement of FITC-labeled (+)-JQ1 from bromodomain BRD4(1) (unknown origin) expressed in Escherichia coli BL21(DE3) after 4 hrs by fluorescence anisotropy assay
# In short: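 BRD4(1), His6-tagged, expressed in E. coli BL21(DE3) codon plus RIL, Ni-NTA purified, tag removed with TEV, then gel filtration. Varied compound concentrations, DMSO 5‰ final. 4 h equilibration in the dark at room temperature. IC50 from two independent experiments.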
# [3] = system: HT-29; test: Growth inhibition of human HT-29 cells after 72 hrs by sulforhodamine B assay; format: functional; conditions: HT-29, 72 h
# In short: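 HT-29 cells in McCoy's 5A with 10% FBS at 37 °C, 5% CO2. DMSO stocks (0.01 mol/L) diluted in normal saline. Graded concentrations applied in triplicate for 72 h, then SRB staining with A560 read-out. Inhibition rate from A560 treated/control. GI50 from four independent experiments, mean ± SD.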
# [4] = target: T1, Bromodomain-containing protein 4; test: Inhibition of bromodomain BRD4-mediated c-myc mRNA expression in human HT-29 cells at 10 uM after 24 hrs by RT-qPCR analysis relative to control; format: cell-based
# In short: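 HT-29 cells (McCoy's 5A, 10% FBS, 37 °C, 5% CO2) seeded in six-well plates overnight, then exposed 24 h to compound at 10 μM final (DMSO stock diluted in saline). Total RNA extracted with Trizol, reverse-transcribed, and quantified by RT-qPCR. c-myc levels normalised to β-actin and expressed relative to untreated control. Three independent experiments, mean ± SD.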
# [5] = target: CYP2D6 (Homo sapiens, UniProt P10635); test: Inhibition of CYP2D6 (unknown origin)-mediated dextromethorphan metabolite conversion at 10 uM after 20 mins relative to control; format: ADME; conditions: probe dextromethorphan
# In short: (§1)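 Human liver microsomes at 0.2 mg/mL in 100 mM phosphate pH 7.4 with 1 mM NADPH. Probe cocktail: midazolam 10 μM, dextromethorphan 10 μM, diclofenac 20 μM, phenacetin 100 μM, mephenytoin 100 μM. Test compound at 10 μM; PBS as negative control. 5 min preincubation at 37 °C, then 20 min reaction started with an NADPH-generating system. Metabolite formation expressed relative to PBS.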
# [6] = target: CYP3A4 (Homo sapiens, UniProt P08684); test: Inhibition of CYP3A4 (unknown origin)-mediated midazolam metabolite conversion at 10 uM after 20 mins relative to control; format: ADME; conditions: probe midazolam; in short: as §1
# [7] = target: CYP2C9 (Homo sapiens, UniProt P11712); test: Inhibition of CYP2C9 (unknown origin)-mediated diclofenac metabolite conversion at 10 uM after 20 mins relative to control; format: ADME; conditions: probe diclofenac; in short: as §1
# [8] = target: T2, CYP1A2 (Homo sapiens, UniProt P05177); test: Inhibition of CYP1A2 (unknown origin)-mediated phenacetin metabolite conversion at 10 uM after 20 mins relative to control; format: ADME; conditions: probe phenacetin; in short: as §1
# T2 sequence (P05177 whole entry): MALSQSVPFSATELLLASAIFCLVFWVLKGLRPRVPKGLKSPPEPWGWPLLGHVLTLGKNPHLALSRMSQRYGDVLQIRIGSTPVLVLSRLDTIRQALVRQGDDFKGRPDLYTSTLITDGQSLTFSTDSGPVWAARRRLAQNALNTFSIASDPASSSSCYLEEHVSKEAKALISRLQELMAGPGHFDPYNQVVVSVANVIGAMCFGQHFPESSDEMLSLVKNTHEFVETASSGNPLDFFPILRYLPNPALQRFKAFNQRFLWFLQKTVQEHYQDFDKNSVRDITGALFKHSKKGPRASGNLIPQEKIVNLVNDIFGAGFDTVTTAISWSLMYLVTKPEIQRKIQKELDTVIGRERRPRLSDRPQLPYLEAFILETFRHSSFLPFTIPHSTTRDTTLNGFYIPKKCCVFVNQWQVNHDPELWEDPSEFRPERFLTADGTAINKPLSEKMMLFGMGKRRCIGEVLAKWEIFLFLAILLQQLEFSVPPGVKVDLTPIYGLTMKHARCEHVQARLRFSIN
# [9] = target: CYP2C19 (Homo sapiens, UniProt P33261); test: Inhibition of CYP2C19 (unknown origin)-mediated mephenytoin metabolite conversion at 10 uM after 20 mins relative to control; format: ADME; conditions: probe mephenytoin; in short: as §1
# [10] = Intrinsic clearance in human liver microsomes at 1 uM after 5 mins by LC/MS/MS analysis; format: ADME, Microsome; conditions: read-out: CLH
# In short: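 Liver microsomes at 0.5 mg/mL with 1 μM compound in 0.1 M phosphate pH 7.4, 1 mM EDTA, 5 mM MgCl2. Preincubated 5 min at 37 °C, then started with 1 mM NADPH. Sampled at 0, 5, 10 and 30 min, quenched with cold acetonitrile. Parent remaining measured by LC/MS/MS.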
# [11] = Intrinsic clearance in mouse liver microsomes at 1 uM after 5 mins by LC/MS/MS analysis; format: ADME, Microsome; conditions: read-out: CLH
# Chain of CYP2C9 (P11712 whole entry): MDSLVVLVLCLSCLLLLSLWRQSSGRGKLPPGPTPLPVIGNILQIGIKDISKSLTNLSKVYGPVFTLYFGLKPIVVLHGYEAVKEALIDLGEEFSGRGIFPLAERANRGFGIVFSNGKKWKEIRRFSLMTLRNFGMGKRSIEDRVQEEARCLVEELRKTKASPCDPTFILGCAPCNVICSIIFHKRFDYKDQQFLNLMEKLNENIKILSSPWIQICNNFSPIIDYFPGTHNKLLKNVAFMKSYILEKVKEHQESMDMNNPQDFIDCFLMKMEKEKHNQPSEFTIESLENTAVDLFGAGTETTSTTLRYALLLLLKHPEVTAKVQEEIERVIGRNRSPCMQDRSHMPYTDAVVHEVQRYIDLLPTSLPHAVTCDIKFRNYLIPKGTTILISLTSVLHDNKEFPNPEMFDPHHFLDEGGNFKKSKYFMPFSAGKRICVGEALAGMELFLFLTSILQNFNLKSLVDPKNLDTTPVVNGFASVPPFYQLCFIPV
# Chain of CYP2C19 (P33261 whole entry): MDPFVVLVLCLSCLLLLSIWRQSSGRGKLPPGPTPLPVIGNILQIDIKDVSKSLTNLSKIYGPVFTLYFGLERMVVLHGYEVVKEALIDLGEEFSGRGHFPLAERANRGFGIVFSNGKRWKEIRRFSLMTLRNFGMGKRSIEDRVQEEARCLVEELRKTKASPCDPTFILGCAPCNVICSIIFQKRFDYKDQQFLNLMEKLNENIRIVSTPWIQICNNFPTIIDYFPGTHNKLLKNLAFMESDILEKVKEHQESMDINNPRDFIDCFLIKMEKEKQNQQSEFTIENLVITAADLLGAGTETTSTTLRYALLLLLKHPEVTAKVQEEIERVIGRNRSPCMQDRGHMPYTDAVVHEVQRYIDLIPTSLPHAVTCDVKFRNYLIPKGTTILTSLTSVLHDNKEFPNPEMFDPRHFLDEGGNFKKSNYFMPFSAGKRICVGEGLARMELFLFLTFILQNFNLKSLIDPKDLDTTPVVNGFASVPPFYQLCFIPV
# Chain of CYP3A4 (P08684 whole entry): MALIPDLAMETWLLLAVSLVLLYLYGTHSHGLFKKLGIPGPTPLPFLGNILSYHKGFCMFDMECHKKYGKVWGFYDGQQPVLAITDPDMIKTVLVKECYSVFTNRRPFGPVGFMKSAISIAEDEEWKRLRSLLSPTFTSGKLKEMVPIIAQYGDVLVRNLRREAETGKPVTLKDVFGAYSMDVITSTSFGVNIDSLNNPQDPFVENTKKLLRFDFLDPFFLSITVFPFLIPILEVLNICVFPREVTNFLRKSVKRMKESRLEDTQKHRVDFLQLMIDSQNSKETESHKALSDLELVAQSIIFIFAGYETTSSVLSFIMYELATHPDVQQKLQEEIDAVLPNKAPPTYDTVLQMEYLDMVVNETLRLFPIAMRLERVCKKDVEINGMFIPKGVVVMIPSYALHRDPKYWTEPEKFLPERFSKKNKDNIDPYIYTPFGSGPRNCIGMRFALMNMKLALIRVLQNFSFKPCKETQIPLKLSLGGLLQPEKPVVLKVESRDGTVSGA
# Chain of CYP2D6 (P10635 whole entry): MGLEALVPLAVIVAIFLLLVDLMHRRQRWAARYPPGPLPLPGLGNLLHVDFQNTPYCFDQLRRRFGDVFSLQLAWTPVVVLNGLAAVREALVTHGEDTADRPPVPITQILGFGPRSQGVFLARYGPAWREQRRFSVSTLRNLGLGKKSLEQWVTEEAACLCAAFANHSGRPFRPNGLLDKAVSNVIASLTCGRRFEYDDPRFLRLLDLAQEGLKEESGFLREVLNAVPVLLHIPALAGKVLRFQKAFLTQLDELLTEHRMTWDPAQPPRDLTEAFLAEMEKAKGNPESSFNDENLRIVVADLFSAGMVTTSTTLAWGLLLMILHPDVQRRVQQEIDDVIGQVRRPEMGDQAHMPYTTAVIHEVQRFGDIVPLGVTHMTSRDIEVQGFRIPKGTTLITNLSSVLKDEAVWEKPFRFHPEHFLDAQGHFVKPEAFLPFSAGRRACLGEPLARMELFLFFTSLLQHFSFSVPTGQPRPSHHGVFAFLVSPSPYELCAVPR
structure (smiles),measurement,setting,value
O=C(Cc1ccccc1)Nc1cccc(-c2csc(=O)[nH]2)c1,inhibition,[1],45.6%
Nc1cccc(-c2csc(=O)[nH]2)c1,IC50,[2],42 µM
O=c1[nH]c(-c2ccc(NS(=O)(=O)c3cccs3)cc2)cs1,inhibition,[1],38.6%
O=c1[nH]c(-c2cccc(NS(=O)(=O)c3cccc4cccnc34)c2)cs1,inhibition,[1],45.7%
O=C(Cc1ccccc1)Nc1cc(-c2csc(=O)[nH]2)ccc1NS(=O)(=O)c1cccs1,IC50,[2],3.5 µM
Cc1noc(C)c1-c1ccccc1,IC50,[2],0.8 µM
same,GI50,[3],22.5 µM
same,inhibition,[4],> 50%
O=C(Nc1cc(NS(=O)(=O)c2cccs2)cc(-c2csc(=O)[nH]2)c1)c1cccs1,"inhibition at 20 min, 10 µM",[5],20%
same,"inhibition at 20 min, 10 µM",[6],8%
same,"inhibition at 20 min, 10 µM",[7],41%
same,"inhibition at 20 min, 10 µM",[8],29%
same,"inhibition at 20 min, 10 µM",[9],39%
same,microsomal CLint at 1 µM,[10],18 µL/min/mg
same,microsomal CLint at 1 µM,[11],52 µL/min/mg
O=c1[nH]c(-c2cccc(NS(=O)(=O)c3cccs3)c2)cs1,"inhibition at 20 min, 10 µM",[5],22%
same,"inhibition at 20 min, 10 µM",[6],17%
same,IC50,[2],4.1 µM
same,"inhibition at 20 min, 10 µM",[7],34%
same,"inhibition at 20 min, 10 µM",[8],16%
same,"inhibition at 20 min, 10 µM",[9],36%
same,microsomal CLint at 1 µM,[10],24 µL/min/mg
same,microsomal CLint at 1 µM,[11],120 µL/min/mg
O=c1[nH]c(-c2ccc(NS(=O)(=O)c3cccs3)c(O)c2)cs1,IC50,[2],3.3 µM
O=C(CCC1CCCCC1)Nc1cc(NS(=O)(=O)c2cccs2)cc(-c2csc(=O)[nH]2)c1,IC50,[2],2.2 µM
Nc1cc(N)cc(-c2csc(=O)[nH]2)c1,IC50,[2],50.7 µM
O=C(CCc1ccccc1)Nc1cc(-c2csc(=O)[nH]2)ccc1NS(=O)(=O)c1cccs1,IC50,[2],2.6 µM
CCCC(=O)Nc1cc(-c2csc(=O)[nH]2)ccc1NS(=O)(=O)c1cccs1,IC50,[2],2.4 µM
O=c1[nH]c(-c2cccc(NS(=O)(=O)c3ccc(F)cc3)c2)cs1,IC50,[2],3.7 µM
same,GI50,[3],47.8 µM
CCCC(=O)Nc1cc(NS(=O)(=O)c2cccs2)cc(-c2csc(=O)[nH]2)c1,IC50,[2],0.79 µM
O=C(CCc1ccccc1)Nc1cc(NS(=O)(=O)c2cccs2)cc(-c2csc(=O)[nH]2)c1,IC50,[2],0.57 µM
COc1ccc(S(=O)(=O)Nc2cccc(-c3csc(=O)[nH]3)c2)cc1,IC50,[2],4.4 µM
O=c1[nH]c(-c2cccc(Cl)c2)cs1,IC50,[2],24 µM
Nc1cc(NS(=O)(=O)c2cccs2)cc(-c2csc(=O)[nH]2)c1,IC50,[2],2.6 µM
same,GI50,[3],37.3 µM
same,inhibition,[4],> 50%
O=c1[nH]c(-c2cccc(NCCc3ccccc3)c2)cs1,IC50,[2],22.8 µM
O=C(Nc1cc(-c2csc(=O)[nH]2)ccc1NS(=O)(=O)c1cccs1)C1CCCC1,IC50,[2],2.5 µM
same,GI50,[3],63.6 µM
O=C(Nc1cc(-c2csc(=O)[nH]2)ccc1NS(=O)(=O)Cc1ccccc1)C1CCCC1,inhibition,[1],20.2%
O=c1[nH]c(-c2cccc(NS(=O)(=O)c3cccnc3)c2)cs1,IC50,[2],10 µM
Nc1ccc(-c2csc(=O)[nH]2)cc1O,IC50,[2],23.8 µM
Nc1ccc(-c2csc(=O)[nH]2)cc1,IC50,[2],51 µM
O=c1[nH]c(-c2cccc(NS(=O)(=O)Cc3ccccc3)c2)cs1,IC50,[2],4.1 µM
